The sample as a whole holds a higher share of hits than the screen did.
Biofilm kill mix: mixture kills Candida albicans biofilm cells. C. albicans biofilm persisters + clotrimazole, fluorescence viability; primary screen in compound mixtures of four per well. inhibition, % at 7.6 µM. 0.02% of 120,000 active;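 active = inhibition above 30.3% in the primary screen of four-compound pools, then above 30% when the compound was retested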;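 also: compounds exposed to preformed 24 h biofilms for 48 h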
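System: C. albicans CAF4-2 wild-type biofilms; Medium: RPMI/MOPS medium, pH 7.0; Reagent: Clotrimazole, 50 µg/mL; Times: biofilm formation 24 h, compound exposure 48 h, 37 °C; Detection: 2-h Alamar Blue fluorescence, 535/590 nm excitation/emission; Evaluation: percent inhibition of biofilm viability.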
Pf gametocyte: P. falciparum stage V gametocyte viability inhibition; 0.065% of 150,000 active; AID 743093; inhibition, % at 10.9 µM; P. falciparum stage V gametocytes, ATP luminescence, 24 h;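 active = inhibition above the mean plus 3 SD of compounds within the control limits, set per campaign, cut at about 38% in these data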
ROMK primary: modulates human ROMK potassium channel activity; Tet-inducible ROMK, thallium flux fluorescence; actives lie on both sides; B-score at 10 µM; 2% of 130,000 active; AID 1918;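 active = signal ratio slope over the read window, or its plate-corrected B-score, at least 3 SD from the plate mean, either direction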;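 also: B-score of the F/F0 ratio slope over 7 to 12 s after thallium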
Target sequence (P48048 whole entry, looked up): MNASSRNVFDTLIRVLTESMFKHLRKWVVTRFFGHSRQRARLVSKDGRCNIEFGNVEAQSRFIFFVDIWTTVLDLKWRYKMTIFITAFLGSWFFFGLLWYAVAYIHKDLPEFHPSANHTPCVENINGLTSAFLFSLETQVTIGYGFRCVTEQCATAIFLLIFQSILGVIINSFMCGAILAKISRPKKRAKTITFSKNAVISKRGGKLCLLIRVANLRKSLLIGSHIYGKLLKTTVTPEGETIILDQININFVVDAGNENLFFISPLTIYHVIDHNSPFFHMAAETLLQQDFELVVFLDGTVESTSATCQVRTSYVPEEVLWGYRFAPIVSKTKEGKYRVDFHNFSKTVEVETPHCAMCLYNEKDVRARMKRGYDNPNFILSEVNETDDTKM
Hits are given with their value; 0 = inactive; - = no result shown.

SMILES | Biofilm kill mix | Pf gametocyte | ROMK primary
Cc1ccsc1/C=C(\C#N)C(=O)Nc1c(C)n(C)n(-c2ccccc2)c1=O | 0 | 0 | 0
Cc1cc(C)nc(/N=C(\N)Nc2ccc(OCc3ccccc3)cc2)n1 | 0 | 0 | 0
CC(C)(C)N(NC(=O)Nc1ccc(F)cc1)C(=O)c1ccccc1 | 0 | 0 | -
Cc1ccc(OCC(=O)Nc2ccccc2N2CCCC2)c(C)c1 | 0 | 0 | 0
CCOc1ccc(C(=O)NCC(=O)OCC(=O)N2CCCCC2)cc1 | - | - | 0.95
Cc1cccc(OCCNC(=O)CCc2ccccc2)c1 | - | 0 | -
CCc1nccn1Cc1cc(C=O)ccc1OC | 0 | 0 | 0
COC(=O)CN1C(c2ccccc2)=Nc2ccc(Cl)cc2C1c1ccccc1 (stereo not drawn) | - | 0 | -3.1
CCCOc1ccc(C(C)=O)cc1CSc1nc(O)cc(=O)[nH]1 | - | - | 0
COc1cc(C(=O)NC(=S)N(CCc2ccccc2)CCc2ccccc2)cc(OC)c1OC | 0 | - | 3.3
Cc1cc(C(=O)COc2ccccc2C(N)=O)c(C)n1CC1CCCO1 (stereo not drawn) | 0 | 0 | 0
CCOC(=O)N1CCN(C(=O)CN(Cc2ccccc2)S(C)(=O)=O)CC1 | - | - | 0
Cc1ccc(S(=O)(=O)C2C(=O)N(C)C3(C)CC2c2ccccc2O3)cc1 (stereo not drawn) | 0 | 0 | -
CS/C(=N\S(=O)(=O)c1cccs1)Nc1ccc(F)c(Cl)c1 | 0 | 59 | 0
COc1cc(OC)c(C(=O)CCCN2CCCC2)c(OC)c1 | 0 | - | -
O=C(Nc1ncc(Cc2ccccc2)s1)C1COc2ccccc2O1 (stereo not drawn) | - | 0 | -
CCC(CO)[n+]1c(C)cc(/C=C2\Sc3ccccc3N2Cc2ccccc2)cc1C (stereo not drawn) | 35 | 0 | -
COc1cc2c(cc1NC(=S)Nc1cccc3ccccc13)oc1ccccc12 | - | - | 1.4
O=C(Nc1ccc(N2CCN(c3ccc(C(F)(F)F)cn3)CC2)nc1)c1cccs1 | 0 | 0 | -
CN(C)CCCNc1ccc(-c2nn(C)c(=O)c3ccccc23)cc1[N+](=O)[O-] | 0 | 0 | 0
C=CCn1c(=S)[nH]c2scc(-c3ccc(C)o3)c2c1=O | 0 | 0 | 7.5
O=C(Nc1ccccc1Cc1ccccc1)c1ccccc1NS(=O)(=O)c1ccc(Cl)s1 | 0 | 0 | -3.5
Cc1cccc(C(=O)N2CCC(=O)N(C(COCc3ccccc3)Cc3ccccc3)CC2)c1 (stereo not drawn) | 0 | 0 | 0
CCOc1ccc(NC(=O)CCN2C(=O)c3ccccc3C2=O)cc1 | - | 0 | -
CN(Cc1ccno1)C(=O)CC1C(=O)NCCN1CC(c1ccccc1)c1ccccc1 (stereo not drawn) | 0 | 0 | 0
SMILES | Biofilm kill mix | Pf gametocyte | ROMK primary
CCCc1ccc(OCC(=O)NNC(=O)c2cccnc2)cc1 | 0 | - | 0
Fc1cccc2sc(Nc3nnc(-c4ccco4)o3)nc12 | - | - | 5.1
COc1ccc(CN2CCN(C(=O)CC(C)C)CC2)cc1 | - | 0 | -
CCN1CCC(N2CCN(c3ccccc3OC)CC2)CC1 | - | 0 | -
COc1cccc(CN2C[C@]34C=C[C@@H](C[C@@H]3S2(=O)=O)O4)c1 | 0 | - | -
O=C(O)c1ccccc1C(=O)Nc1ccc(Oc2cccc3ccccc23)cc1 | 0 | - | 0
O=C(/C=C/c1ccc(S(=O)(=O)N2CCOCC2)cc1)OCC(=O)c1ccc([N+](=O)[O-])cc1 | 0 | 0 | -
CC(NC(=O)C1CC1)c1ccc(-c2ccccc2)cc1 (stereo not drawn) | - | 0 | -
COC(=O)c1ccccc1Oc1cc(C(F)(F)F)nc(-c2ccccn2)n1 | - | 0 | -
O=C(COc1ccccc1/C=C1\SC(=O)NC1=O)Nc1ccccc1 | 0 | 0 | -3.2
C[C@@H]1COC(=O)[C@@H](Cc2ccc(F)cc2)CC/C=C\C[C@@H](CC(=O)NCCO)C(=O)N1 | - | 0 | -
COc1ccccc1NC(=O)NC1(C(=O)N2CCC(O)CC2)CCCCC1 | - | 0 | -5
CCN(CC)C(=O)C1CCN(Cc2cccc(OCc3ccccc3)c2)CC1 | - | - | -3.1
C=CS(=O)(=O)c1sc(Cl)c(N2CCOCC2)c1[N+](=O)[O-] | 0 | 0 | -8.6
O=C1NC(=S)S/C1=C\c1coc2ccccc2c1=O | 0 | - | -4.6
N=C1/C(=C/c2ccc(-c3cccc(C(=O)O)c3)o2)C(=O)N=C2SC=C(c3ccccc3)N12 | 0 | 0 | 2.3
Oc1ccc(/C=N/NC(=S)Nc2cccnc2)cc1 | 0 | 0 | -
O=C(c1cccc(Cl)c1)N1CCC(=O)N(C(COCc2ccccc2)Cc2ccccc2)CC1 (stereo not drawn) | 0 | 0 | 0
O=C(c1ccc(Cl)nc1)c1cccs1 | 0 | - | -
Cc1onc(-c2ccc(Cl)cc2Cl)c1-c1csc(N/N=C/c2ccccc2Cl)n1 | 0 | 0 | -
N#C/C(=N\Nc1cccc([N+](=O)[O-])c1)C(=O)c1ccc(Br)cc1 | 0 | 0 | 3.1
CCOC(=O)C1=NN(C(=O)c2ccc(C)cc2)C(O)(c2ccc(Cl)cc2)C1 (stereo not drawn) | - | - | 2.8
CC(C)(C)NC(=O)NC(=O)COC(=O)CNC(=O)c1cc(Cl)cc([N+](=O)[O-])c1 | 0 | 42 | 0
COCCOC(=O)C1=C(C)NC(=O)NC1c1cn(-c2ccccc2)nc1-c1cccs1 (stereo not drawn) | - | - | 0
O=C(OCn1ncc(Br)c(Br)c1=O)c1ccc(F)cc1 | - | - | -3.5
SMILES | Biofilm kill mix | Pf gametocyte | ROMK primary
c1coc(-c2cc(C3CCNCC3)[nH]n2)c1 | 0 | 0 | 0
O=C(NC(=S)Nc1ccc(C(F)(F)F)cc1)c1csnn1 | 0 | 0 | 7.4
O=C(NCCCN1CCOCC1)c1c(O)c2cc(Br)cc(Br)c2[nH]c1=O | - | - | -3.3
O=C(Nc1ccc(Nc2ccccc2)cc1)c1ccccc1 | - | 0 | -
N=c1n(CCN2CCOCC2)c2ccccc2n1CC(=O)c1ccc(Cl)c(Cl)c1 | - | 0 | -4.9
COc1ccc(N(C(=O)Cc2cccs2)C(C(=O)NC2CCCCC2)c2cccn2C)cc1OC (stereo not drawn) | 0 | 0 | -3.9
CCOC(=O)CN1C(=O)CSc2ccc(S(=O)(=O)N3CCCC3)cc21 | 0 | 0 | 0
Cc1ccc(S(=O)(=O)C(C#N)c2nc3ccccc3nc2N2CCCC2)cc1 (stereo not drawn) | - | 0 | 0
Cc1cc2cc(C(c3nnnn3C(C)(C)C)N(Cc3ccco3)CC3CCCO3)c(=O)[nH]c2cc1C (stereo not drawn) | - | 0 | -
CCC1=NN(C(=O)c2ccc(Cl)cc2)C(O)(c2ccc(C)cc2)C1 (stereo not drawn) | - | 0 | -
Cc1ccsc1/C=C(\C#N)C(=O)NCCCN1CCOCC1 | 0 | 0 | 0
CCN(C(=O)Nc1ccccc1OC)c1c(N)n(Cc2ccccc2)c(=O)[nH]c1=O | - | - | 0
COc1ccc(OC)c(NS(=O)(=O)c2ccc(N3CCCC3=O)cc2)c1 | - | 0 | 0
Cc1ccc2c(c1)S/C(=C/c1ccc[n+](CCO)c1)N2C | 0 | 0 | 0
CN(C)CCNC(=O)CNC(=S)N(Cc1ccccc1)Cc1cccnc1 | 0 | - | 0
COCCNC(=O)c1cc2c(-c3ccccc3F)nn(C)c2s1 | - | - | 0
Cc1ccccc1NC(=O)CSc1ccsc1[N+](=O)[O-] | 0 | 0 | -
O=C1OCC2=C1C(c1ccccc1)CC(=O)N2c1ccc(F)cc1 (stereo not drawn) | 0 | 0 | 0
CCCCN(C)C/C(O)=C(\C#N)c1nc(-c2ccccc2)cs1 | - | - | 0
CCc1cccc(NC(=O)CSCc2cc(=O)[nH][nH]2)c1 | - | 0 | 0
COc1ccc(/C=C/C(=O)Oc2ccc(C)cc2)cc1 | - | 0 | -
Cc1c(-c2ccccc2)sc2nc[nH]c(=S)c12 | 0 | - | 4.9
CCn1c(=S)[nH]c2scc(-c3cccs3)c2c1=O | 0 | 0 | 13
